Rows were chosen to be rich in hits. Some 3.5% of all compounds tested hit in one or more screens of this group.
RGS4 pot: potentiators or activators of RGS4; HEK293 M3R/inducible RGS4, carbachol calcium flux Fluo4; active compounds read low; B-score at 10 µM; hit rate 0.92% among 310,000; AID 463111;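 active = B-score of the integrated calcium signal more than 4 SD below the library mean, with starting fluorescence not abnormally high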;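 note: negative B-score means reduced calcium response which marks RGS4 activation or potentiation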
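Assay system: Inducible-RGS4 HEK293 cells carrying M3 receptor | Schedule: Compound preincubation 20 min at room temperature before agonist | Signal: Kinetic calcium fluorescence imaging with Fluo4-AM dye, 2 µM | Read-out basis: B score from integrated fluorescence ratio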
MrgX1 agonist: activates human MrgX1 receptor signaling. Q96LB2. MrgX1-HEK293 cells, Fluo-4 calcium fluorescence, agonist mode; active compounds read high. B-score at 10 µM. hit rate 0.44% among 310,000. AID 588627;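 active = calcium response B-score plate-corrected fluorescence ratio at least 3 library SD, with starting fluorescence B-score inside 5 SD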
Target sequence (Q96LB2 whole entry, looked up): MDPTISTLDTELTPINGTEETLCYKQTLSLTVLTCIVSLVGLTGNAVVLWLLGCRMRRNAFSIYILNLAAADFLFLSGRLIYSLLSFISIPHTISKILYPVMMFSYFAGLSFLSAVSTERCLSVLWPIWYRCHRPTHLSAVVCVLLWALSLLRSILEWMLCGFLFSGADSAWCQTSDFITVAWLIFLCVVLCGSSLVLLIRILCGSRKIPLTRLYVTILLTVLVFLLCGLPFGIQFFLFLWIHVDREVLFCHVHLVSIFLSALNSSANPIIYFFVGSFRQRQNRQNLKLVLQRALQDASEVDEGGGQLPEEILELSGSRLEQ
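Material: MrgX1-expressing HEK293 cells; input: 15,000 cells per well; doses: test compound given as first of three sequential additions; schedule: overnight plating before 1 h dye loading; technique: Fluo-4 NW calcium-flux fluorescence, kinetic read; evaluation: baseline-normalised fluorescence change ratio, B-scored; control set: plate-wise positive and negative controls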
MrgX1 antagonist: human MrgX1 receptor antagonism, primary screen; AID 588676; hit rate 1.3% among 310,000; B-score at 10 µM; Q96LB2; MRGX1-HEK293 calcium flux, Fluo-4, BAM8-22 antagonism; active compounds read low;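 active = calcium-response B-score plate-corrected more than 3 library SD below zero, starting fluorescence within 5 deviations, no agonist response on first addition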;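 note: peak minus trough fluorescence over baseline after final BAM8-22 challenge near maximal dose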
MrgX1 PAM: allosterically activates human MrgX1 receptor signaling | Q96LB2 | hit rate 0.63% among 310,000 | MrgX1-HEK293, Fluo-4 calcium flux, FDSS; active compounds read high | B-score at 10 µM;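 active = plate-corrected calcium response at least 3 library SD above typical, normal starting fluorescence, not activating the receptor alone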;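 note: compound read alongside a low EC10 to EC30 dose of BAM8-22 agonist; peak minus trough fluorescence over baseline measured at the second addition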
RGS4 inh: human RGS4 inhibition; P49798; HEK293 M3R/RGS4 inducible, Fluo-4 calcium flux; active compounds read high; triggered by carbachol at its EC20; B-score at 10 µM; hit rate 0.45% among 310,000;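 active = B-score, a plate-corrected calcium signal, over three deviations above library mean, with baseline fluorescence within five deviations of library mean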;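 note: RGS4 expression induced by doxycycline in cells with stable M3 receptor; B-score is computed from the integrated fluorescence ratio over baseline after carbachol; higher B-score means a larger calcium signal and so more RGS4 inhibition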
Target sequence (P49798 whole entry, looked up): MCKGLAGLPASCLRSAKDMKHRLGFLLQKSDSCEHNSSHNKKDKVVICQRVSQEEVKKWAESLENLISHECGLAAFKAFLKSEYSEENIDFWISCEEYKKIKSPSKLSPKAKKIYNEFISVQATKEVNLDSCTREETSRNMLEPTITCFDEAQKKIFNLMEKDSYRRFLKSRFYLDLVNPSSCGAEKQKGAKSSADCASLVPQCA
The depositor's hits bear a star.

For Cc1c(C(=O)NCCC2=CCCCC2)oc2ccc(S(=O)(=O)N3CCC4(CC3)OCCO4)cc12 the results were RGS4 pot -8*, MrgX1 agonist inactive, MrgX1 antagonist inactive, MrgX1 PAM inactive and RGS4 inh inactive.
For O=C(c1ccc2ccccc2c1)N1CCc2ccccc21 the results were RGS4 pot inactive, MrgX1 agonist inactive, MrgX1 antagonist inactive, MrgX1 PAM inactive and RGS4 inh inactive.
`O=C(N/N=C/c1ccc(N2CCOCC2)cc1)c1ccccc1OCCOc1ccccc1` gave RGS4 pot -7.1*, MrgX1 agonist inactive, MrgX1 antagonist inactive, MrgX1 PAM inactive and RGS4 inh inactive.
For O=C(COc1ccccc1)NNC(=S)NC(=O)c1ccccc1 the results were RGS4 pot inactive, MrgX1 agonist inactive, MrgX1 antagonist inactive, MrgX1 PAM inactive and RGS4 inh inactive.
For O=C(CCNc1cccc(F)c1)c1cccc([N+](=O)[O-])c1 the results were RGS4 pot inactive, MrgX1 agonist inactive, MrgX1 antagonist inactive, MrgX1 PAM 9.1* and RGS4 inh inactive.
Screening Cc1cc2oc(=O)cc(CN(C)Cc3ccccc3)c2cc1C(C)C returned RGS4 pot inactive, MrgX1 agonist inactive, MrgX1 antagonist inactive, MrgX1 PAM inactive and RGS4 inh inactive.
COc1ccc(C(c2nnnn2Cc2ccccc2)N2CCN(c3ccccc3)CC2)cc1 (configuration not stated) was read as RGS4 pot inactive, MrgX1 agonist inactive, MrgX1 antagonist inactive, MrgX1 PAM inactive and RGS4 inh inactive.
CCOc1ccc(NC(=O)CSc2nnc(Cc3cccn3C)n2-c2ccc(OC)cc2)cc1 was read as RGS4 pot inactive, MrgX1 agonist inactive, MrgX1 antagonist -5.7*, MrgX1 PAM inactive and RGS4 inh inactive.
For COc1cc(C(=O)NCCOc2cccc(C)c2)c(Br)c(OC)c1OC the results were RGS4 pot -7.2*, MrgX1 agonist inactive, MrgX1 antagonist inactive, MrgX1 PAM inactive and RGS4 inh inactive.
`C=CCOc1ccc(C2OC34CCCCC3C(C#N)(C#N)C2(C#N)C(=N)O4)cc1` (configuration not stated) gave RGS4 pot inactive, MrgX1 agonist 27*, MrgX1 antagonist inactive, MrgX1 PAM inactive and RGS4 inh inactive.
Screening CN(c1ccccc1)P(=O)(N(C)c1ccccc1)N(C)c1ccccc1 returned RGS4 pot -11*, MrgX1 agonist inactive, MrgX1 antagonist inactive, MrgX1 PAM inactive and RGS4 inh inactive.
COC(=O)c1cccc(-c2ccc(/C=N/N3C(=O)C4C5C=CC(C6CC56)C4C3=O)o2)c1 (configuration not stated) was read as RGS4 pot -9.9*, MrgX1 agonist inactive, MrgX1 antagonist inactive, MrgX1 PAM inactive and RGS4 inh inactive.
COc1ccc(OC)c(S(=O)(=O)N2CCC(C(=O)N3CCCC3)CC2)c1 was read as RGS4 pot inactive, MrgX1 agonist inactive, MrgX1 antagonist inactive, MrgX1 PAM inactive and RGS4 inh inactive.
Cc1nc(N2CCN(c3ccccn3)CC2)c2c(C)c(C(=O)Nc3ccc(F)cc3Cl)sc2n1 was read as RGS4 pot -7.4*, MrgX1 agonist inactive, MrgX1 antagonist inactive, MrgX1 PAM inactive and RGS4 inh inactive.
Screening Cn1cccc1C(=O)NC(=O)COC(=O)c1cc(Cl)ccc1[N+](=O)[O-] returned RGS4 pot inactive, MrgX1 agonist inactive, MrgX1 antagonist inactive, MrgX1 PAM inactive and RGS4 inh inactive.
`C=CCOc1cccc(C(=O)/C=C2/C(=O)Nc3ccccc32)c1` gave RGS4 pot inactive, MrgX1 agonist inactive, MrgX1 antagonist inactive, MrgX1 PAM inactive and RGS4 inh 5.8*.
For CCN(CC)c1ccc2cc(C(=O)NCc3ccc(F)cc3)c(=N)oc2c1 the results were RGS4 pot inactive, MrgX1 agonist 37*, MrgX1 antagonist inactive, MrgX1 PAM inactive and RGS4 inh inactive.
Screening Nc1ncc(N=Nc2cc(C(=O)O)ccc2Cl)s1 returned MrgX1 agonist inactive, MrgX1 antagonist inactive and MrgX1 PAM inactive.
Screening CCC1C(c2ccccc2)N(C)C(c2ccccc2)CC1(O)c1ccccc1 (configuration not stated) returned RGS4 pot -7.7*, MrgX1 agonist inactive, MrgX1 antagonist inactive, MrgX1 PAM inactive and RGS4 inh inactive.
`CCCCNC(=O)C(NS(=O)(=O)c1cccc2nsnc12)c1ccccc1` (configuration not stated) gave RGS4 pot inactive, MrgX1 agonist inactive, MrgX1 antagonist inactive, MrgX1 PAM inactive and RGS4 inh inactive.
`CCOC(=O)NN1C(=O)c2ccccc2NC1c1ccccc1` (configuration not stated) gave RGS4 pot inactive, MrgX1 agonist inactive, MrgX1 antagonist -4.5*, MrgX1 PAM inactive and RGS4 inh inactive.
`Cc1ncc(CO)c2c1Oc1nc(-c3ccccc3)nc(SCC(=O)N3CCOCC3)c1C2` gave RGS4 pot inactive, MrgX1 agonist inactive, MrgX1 antagonist inactive, MrgX1 PAM inactive and RGS4 inh inactive.
`Fc1ccc(Cn2c(SCc3ccc(F)c(F)c3)nnc2C(F)(F)F)cc1` gave RGS4 pot -8.5*, MrgX1 agonist inactive, MrgX1 antagonist inactive, MrgX1 PAM inactive and RGS4 inh inactive.
Cc1ccc(-c2cc(C(=O)N/N=C/c3c(C)nn(-c4ccccc4)c3C)n[nH]2)s1 was read as RGS4 pot -7.7* and RGS4 inh inactive.
Screening O=S(=O)(c1cc(Cl)ccc1Cl)N1CC2CCCN2c2ccc(C(F)(F)F)cc21 (configuration not stated) returned RGS4 pot -7.1*, MrgX1 agonist inactive, MrgX1 antagonist inactive, MrgX1 PAM inactive and RGS4 inh inactive.
For O=C(O)c1cc([N+](=O)[O-])ccc1N1CCC(Cc2ccccc2)CC1 the results were RGS4 pot inactive, MrgX1 agonist 40*, MrgX1 antagonist inactive, MrgX1 PAM inactive and RGS4 inh inactive.
`CC1=C(c2ccccc2)[N+](=O)C2(CCCC2)N1[O-]` gave RGS4 pot inactive, MrgX1 agonist inactive, MrgX1 antagonist inactive, MrgX1 PAM inactive and RGS4 inh inactive.
Screening CC(NC(=O)Cn1nc(C(=O)O)c2ccccc2c1=O)C12CC3CC(CC(C3)C1)C2 (configuration not stated) returned RGS4 pot inactive, MrgX1 agonist inactive, MrgX1 antagonist inactive, MrgX1 PAM inactive and RGS4 inh inactive.
`CCCn1c(C(C)NS(=O)(=O)c2ccccc2)n[nH]c1=S` (configuration not stated) gave RGS4 pot inactive, MrgX1 agonist inactive, MrgX1 antagonist inactive, MrgX1 PAM inactive and RGS4 inh inactive.
`CC(=O)c1c(C)[nH]c(C(=O)COC(=O)C2CC2)c1C` gave RGS4 pot inactive, MrgX1 agonist inactive, MrgX1 antagonist inactive, MrgX1 PAM inactive and RGS4 inh inactive.
